pIC50: −log10 of the molar value.
Key:
[1] = target: T1, Bromodomain-containing protein 4 (Homo sapiens, UniProt O60885); assay: Inhibition of BRD4 in human PBMC assessed as reduction in LPS-induced IL-6 secretion incubated for 18 to 24 hrs by MSD assay
[2] = target: T1, Bromodomain-containing protein 4; assay: Inhibition of BRD4 in human whole blood assessed as reduction in LPS-induced IL-6 secretion preincubated for 30 mins followed by LPS stimulation and measured after 24 hrs by MSD assay; format: tissue-based
[3] = Metabolic stability in mouse hepatocytes assessed as intrinsic clearance per g liver tissue at 0.5 uM measured upto 120 mins by LC-MS/MS analysis; format: ADME, cell-based, Hepatocyte; details: 2 h
In short: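 Cryopreserved mouse hepatocytes at 0.7 million cells/mL in Williams Medium E, compound 0.5 μM final (also repeated at 0.05 μM), 37 °C. […] No-cell and no-compound controls.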

[4] = Unbound fraction in Wistar Han rat blood at 100 to 1000 ng/ml by LC-MS/MS-based rapid equilibrium dialysis method; format: ADME, tissue-based; details: dose 100-1000 ng/ml
In short: (§1)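 Whole blood (male Balb/C mouse, male Wistar Han rat, male Beagle dog; human from one unmedicated donor) spiked to nominal 100 and 1000 ng/mL; 10 min at 37 °C, then rapid equilibrium dialysis against PBS 4 h at 37 °C, 100 rpm. Matrix-matched acetonitrile extraction, LC-MS/MS; mean of n = 6.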

[5] = Unbound fraction in Beagle dog blood at 100 to 1000 ng/ml by LC-MS/MS-based rapid equilibrium dialysis method; format: ADME, tissue-based, Canis lupus familiaris; details: dose 100-1000 ng/ml; in short: as §1
[6] = Unbound fraction in human blood at 100 to 1000 ng/ml by LC-MS/MS-based rapid equilibrium dialysis method; format: ADME, tissue-based; details: dose 100-1000 ng/ml; in short: as §1
Cytochrome P450 2C19 = Cytochrome P450 2C19 (Homo sapiens, UniProt P33261); assay: Inhibition of recombinant human CYP2C19 expressed in Escherichia coli using BMC as probe substrate incubated for 15 to 60 mins by fluorometric assay; format: ADME
In short: (§2)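 Recombinant human CYPs coexpressed with NADPH reductase in E. coli bactosomes (0.1 mg protein/mL); profluorescent substrates ER (1A2), BMC (2C19), MMC (2D6), VividGreen or VividRed (3A4).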

Cytochrome P450 2D6 = Cytochrome P450 2D6 (Homo sapiens, UniProt P10635); assay: Inhibition of recombinant human CYP2D6 expressed in Escherichia coli using MMC as probe substrate incubated for 15 to 60 mins by fluorometric assay; format: ADME; in short: as §2
[7] = Clearance in Wistar Han rat blood at 1 mg/kg/hr, iv measured upto 26 hrs by LC-MS/MS analysis; format: ADME, organism-based
[8] = Total blood clearance in CD1 mouse at 1 mg/kg/hr, iv measured upto 24 hrs by LC-MS/MS analysis relative to hepatic blood flow; format: ADME, organism-based; details: in vivo
In short: (§3)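 Surgically cannulated male CD1 mice (n = 3), 1 h iv infusion via jugular vein at 1 mg/kg/h (0.2 mg/mL in 2% DMSO/98% 10% Kleptose HPB in saline, 5 mL/kg/h). Tail-vein blood to 24 h plus terminal cardiac sample at 26 h; LC-MS/MS, LLQ 5 ng/mL. Mean ± SD.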

[9] = Total blood clearance in Wistar Han rat at 1 mg/kg/hr, iv measured upto 26 hrs by LC-MS/MS analysis relative to hepatic blood flow; format: ADME, organism-based; details: in vivo
[10] = Total blood clearance in Beagle dog at 1 mg/kg/hr, iv measured upto 28 hrs by LC-MS/MS analysis relative to hepatic blood flow; format: ADME, organism-based, Canis lupus familiaris; details: in vivo
[11] = Volume of distribution at steady state in CD1 mouse at 1 mg/kg/hr, iv measured upto 24 hrs by LC-MS/MS analysis; format: ADME, organism-based; details: in vivo, read-out: Vdss; in short: as §3
[12] = Volume of distribution at steady state in Wistar Han rat at 1 mg/kg/hr, iv measured upto 26 hrs by LC-MS/MS analysis; format: ADME, organism-based; details: in vivo, read-out: Vdss
[13] = Volume of distribution at steady state in Beagle dog at 1 mg/kg/hr, iv measured upto 28 hrs by LC-MS/MS analysis; format: ADME, organism-based, Canis lupus familiaris; details: in vivo, read-out: Vdss
[14] = Half life in CD1 mouse at 1 mg/kg/hr, iv measured upto 24 hrs by LC-MS/MS analysis; format: ADME, organism-based; details: in vivo; in short: as §3
[15] = Half life in Wistar Han rat at 1 mg/kg/hr, iv measured upto 26 hrs by LC-MS/MS analysis; format: ADME, organism-based; details: in vivo
[16] = Half life in Beagle dog at 1 mg/kg/hr, iv measured upto 28 hrs by LC-MS/MS analysis; format: ADME, organism-based, Canis lupus familiaris; details: in vivo
[17] = Oral bioavailability in CD1 mouse at 3 mg/kg measured upto 8 hrs by LC-MS/MS analysis; format: ADME, organism-based; details: in vivo
In short: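 Naive male CD1 mice (n = 3) given 3 mg/kg by oral gavage as suspension in 1% (w/v) methylcellulose 400, 0.6 mg/mL. Tail-vein blood to 8 h plus terminal cardiac sample at 12 h; LC-MS/MS, LLQ 5 ng/mL.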

[18] = AUC(0 to t) in Wistar Han rat at 1 mg/kg, po measured upto 24 hrs by HPLC-MS/MS analysis; format: ADME, organism-based; design: route oral, dose 1 mg/kg, time <=24; details: in vivo
In short: (§4)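 Oral suspension in 1% (w/v) hydroxypropylmethyl cellulose in water; male rats (n = 3) and male dogs (n = 4). AUC taken from 0 h to last quantifiable time point; Cmax is maximum observed plasma concentration; Tmax reported as median. Mean ± SD.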

[19] = AUC(0 to t) in Beagle dog at 5 mg/kg, po measured upto 24 hrs by HPLC-MS/MS analysis; format: ADME, organism-based, Canis lupus familiaris; design: route oral, dose 5 mg/kg, time <=24; details: in vivo; in short: as §4
[20] = Cmax in Wistar Han rat at 1 mg/kg, po measured upto 24 hrs by HPLC-MS/MS analysis; format: ADME, organism-based; design: route oral, dose 1 mg/kg, time <=24; details: in vivo; in short: as §4
[21] = Cmax in Beagle dog at 5 mg/kg, po measured upto 24 hrs by HPLC-MS/MS analysis; format: ADME, organism-based, Canis lupus familiaris; design: route oral, dose 5 mg/kg, time <=24; details: in vivo; in short: as §4
[22] = Tmax in Wistar Han rat at 1 mg/kg, po measured upto 24 hrs by HPLC-MS/MS analysis; format: ADME, organism-based; details: in vivo; in short: as §4
[23] = Tmax in Beagle dog at 5 mg/kg, po measured upto 24 hrs by HPLC-MS/MS analysis; format: ADME, organism-based, Canis lupus familiaris; details: in vivo; in short: as §4
[24] = target: T1, Bromodomain-containing protein 4; assay: Binding affinity to BRD4 (unknown origin) assessed as change in melting temperature
[25] = target: CREB-binding protein (Homo sapiens) (UniProt Q92793); assay: Binding affinity to CBP (unknown origin) by ITC assay
[26] = target: T1, Bromodomain-containing protein 4; assay: Binding affinity to BRD4 (unknown origin) by ITC assay
[27] = Passive permeability in MDCK cells; format: ADME, cell-based, Canis lupus familiaris; details: dog, read-out: permeability
Cytochrome P450 2C9 = Cytochrome P450 2C9 (Homo sapiens, UniProt P11712)
[28] = rat, hepatocytes, 2 h, 0.5 µM
[29] = dog, hepatocytes, 2 h, 0.5 µM
[30] = human, hepatocytes, 2 h, 0.5 µM
[31] = Clearance in CD1 mouse blood at 1.4 mg/kg/hr, iv measured upto 24 hrs by LC-MS/MS analysis
[32] = Oral bioavailability in Wistar Han rat at 3 mg/kg measured upto 24 hrs by HPLC-MS/MS analysis; details: in vivo

Sequence of Cytochrome P450 2D6 (P10635 whole entry): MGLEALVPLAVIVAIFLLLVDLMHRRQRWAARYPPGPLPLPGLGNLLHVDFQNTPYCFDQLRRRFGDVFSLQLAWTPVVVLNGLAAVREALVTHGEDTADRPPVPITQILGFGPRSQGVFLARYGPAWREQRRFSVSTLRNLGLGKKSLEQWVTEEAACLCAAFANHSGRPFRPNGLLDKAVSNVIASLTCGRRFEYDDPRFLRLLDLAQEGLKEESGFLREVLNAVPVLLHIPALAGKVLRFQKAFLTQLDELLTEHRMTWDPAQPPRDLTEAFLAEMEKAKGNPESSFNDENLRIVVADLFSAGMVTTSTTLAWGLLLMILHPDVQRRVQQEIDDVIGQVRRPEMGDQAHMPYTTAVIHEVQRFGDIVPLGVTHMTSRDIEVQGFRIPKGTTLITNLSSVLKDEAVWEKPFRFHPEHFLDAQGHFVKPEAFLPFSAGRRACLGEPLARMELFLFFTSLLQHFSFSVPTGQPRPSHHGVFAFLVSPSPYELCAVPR
Sequence of Cytochrome P450 2C19 (P33261 whole entry): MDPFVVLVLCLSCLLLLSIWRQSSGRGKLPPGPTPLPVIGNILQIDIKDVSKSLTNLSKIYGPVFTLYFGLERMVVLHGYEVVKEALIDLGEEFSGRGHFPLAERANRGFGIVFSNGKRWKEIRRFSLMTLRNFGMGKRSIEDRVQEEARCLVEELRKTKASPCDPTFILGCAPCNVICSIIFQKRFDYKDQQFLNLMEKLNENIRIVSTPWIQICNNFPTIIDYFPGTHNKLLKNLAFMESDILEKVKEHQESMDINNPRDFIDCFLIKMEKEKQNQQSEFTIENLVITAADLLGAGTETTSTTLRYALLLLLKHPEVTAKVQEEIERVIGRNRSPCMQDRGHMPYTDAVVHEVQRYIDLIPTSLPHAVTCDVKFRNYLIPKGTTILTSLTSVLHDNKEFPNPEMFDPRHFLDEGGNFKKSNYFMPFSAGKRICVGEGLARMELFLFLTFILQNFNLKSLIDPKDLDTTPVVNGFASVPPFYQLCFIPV
Sequence of CREB-binding protein (Homo sapiens) (Q92793 2-2442 limits assumed): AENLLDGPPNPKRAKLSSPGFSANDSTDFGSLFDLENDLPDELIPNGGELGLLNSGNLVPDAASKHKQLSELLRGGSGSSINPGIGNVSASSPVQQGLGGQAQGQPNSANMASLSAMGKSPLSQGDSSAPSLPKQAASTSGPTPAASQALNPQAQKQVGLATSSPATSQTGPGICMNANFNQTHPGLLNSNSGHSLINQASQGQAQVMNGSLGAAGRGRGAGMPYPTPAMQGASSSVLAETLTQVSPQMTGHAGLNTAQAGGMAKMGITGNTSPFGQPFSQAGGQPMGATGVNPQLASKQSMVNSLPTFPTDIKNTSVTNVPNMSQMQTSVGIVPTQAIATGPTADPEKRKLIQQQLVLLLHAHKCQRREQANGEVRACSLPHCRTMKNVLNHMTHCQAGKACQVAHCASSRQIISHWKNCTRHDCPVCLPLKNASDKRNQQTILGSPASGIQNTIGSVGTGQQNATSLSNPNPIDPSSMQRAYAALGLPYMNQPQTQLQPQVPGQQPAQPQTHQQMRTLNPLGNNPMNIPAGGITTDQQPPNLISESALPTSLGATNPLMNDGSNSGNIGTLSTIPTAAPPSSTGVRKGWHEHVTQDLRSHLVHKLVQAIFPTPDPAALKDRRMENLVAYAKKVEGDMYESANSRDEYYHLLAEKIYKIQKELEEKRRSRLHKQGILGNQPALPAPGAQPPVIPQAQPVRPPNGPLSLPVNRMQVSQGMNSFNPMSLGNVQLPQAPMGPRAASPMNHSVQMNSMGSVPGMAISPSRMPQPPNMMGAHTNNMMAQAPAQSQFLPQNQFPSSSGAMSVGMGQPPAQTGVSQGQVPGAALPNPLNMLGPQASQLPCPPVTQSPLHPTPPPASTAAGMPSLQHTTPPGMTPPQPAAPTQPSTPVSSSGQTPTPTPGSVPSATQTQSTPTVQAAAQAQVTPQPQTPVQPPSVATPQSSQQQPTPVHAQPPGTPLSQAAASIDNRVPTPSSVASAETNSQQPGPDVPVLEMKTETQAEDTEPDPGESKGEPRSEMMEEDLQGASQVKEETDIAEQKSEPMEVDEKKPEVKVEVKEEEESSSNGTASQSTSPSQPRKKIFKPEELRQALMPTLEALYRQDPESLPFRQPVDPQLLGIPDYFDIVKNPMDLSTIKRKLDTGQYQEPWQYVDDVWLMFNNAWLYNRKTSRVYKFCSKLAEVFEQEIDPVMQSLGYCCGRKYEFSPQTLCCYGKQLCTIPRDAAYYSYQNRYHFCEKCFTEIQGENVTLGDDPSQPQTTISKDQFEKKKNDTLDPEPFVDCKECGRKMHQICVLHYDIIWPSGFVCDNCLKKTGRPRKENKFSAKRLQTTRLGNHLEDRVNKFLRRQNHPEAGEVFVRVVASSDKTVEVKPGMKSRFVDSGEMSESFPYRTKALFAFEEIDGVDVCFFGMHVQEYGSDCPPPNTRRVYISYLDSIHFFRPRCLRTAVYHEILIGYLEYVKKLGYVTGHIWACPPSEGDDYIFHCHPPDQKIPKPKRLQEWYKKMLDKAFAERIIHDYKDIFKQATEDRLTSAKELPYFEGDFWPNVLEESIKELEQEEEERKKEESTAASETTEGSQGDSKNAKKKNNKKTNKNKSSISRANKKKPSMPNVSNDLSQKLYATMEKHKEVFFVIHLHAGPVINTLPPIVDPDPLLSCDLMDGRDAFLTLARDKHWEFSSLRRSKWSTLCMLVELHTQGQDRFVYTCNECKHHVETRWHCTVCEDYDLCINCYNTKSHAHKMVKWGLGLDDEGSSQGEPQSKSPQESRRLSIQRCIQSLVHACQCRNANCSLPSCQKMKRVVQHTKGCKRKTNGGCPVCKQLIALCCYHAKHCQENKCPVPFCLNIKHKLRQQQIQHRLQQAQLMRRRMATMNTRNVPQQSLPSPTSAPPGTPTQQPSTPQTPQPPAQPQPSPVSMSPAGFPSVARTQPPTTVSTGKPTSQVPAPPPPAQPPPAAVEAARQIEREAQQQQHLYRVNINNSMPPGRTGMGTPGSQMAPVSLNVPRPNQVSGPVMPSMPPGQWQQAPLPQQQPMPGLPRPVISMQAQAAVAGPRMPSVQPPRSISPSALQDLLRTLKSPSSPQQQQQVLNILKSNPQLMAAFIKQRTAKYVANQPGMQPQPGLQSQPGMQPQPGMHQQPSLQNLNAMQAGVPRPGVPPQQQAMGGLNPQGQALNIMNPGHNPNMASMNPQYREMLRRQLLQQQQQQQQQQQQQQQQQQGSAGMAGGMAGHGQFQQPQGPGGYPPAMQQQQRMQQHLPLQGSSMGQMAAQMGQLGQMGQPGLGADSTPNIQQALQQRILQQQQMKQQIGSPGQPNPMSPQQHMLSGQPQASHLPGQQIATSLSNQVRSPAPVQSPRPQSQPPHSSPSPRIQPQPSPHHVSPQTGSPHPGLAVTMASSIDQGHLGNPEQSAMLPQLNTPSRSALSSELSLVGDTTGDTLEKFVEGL
Sequence of Cytochrome P450 2C9 (P11712 whole entry): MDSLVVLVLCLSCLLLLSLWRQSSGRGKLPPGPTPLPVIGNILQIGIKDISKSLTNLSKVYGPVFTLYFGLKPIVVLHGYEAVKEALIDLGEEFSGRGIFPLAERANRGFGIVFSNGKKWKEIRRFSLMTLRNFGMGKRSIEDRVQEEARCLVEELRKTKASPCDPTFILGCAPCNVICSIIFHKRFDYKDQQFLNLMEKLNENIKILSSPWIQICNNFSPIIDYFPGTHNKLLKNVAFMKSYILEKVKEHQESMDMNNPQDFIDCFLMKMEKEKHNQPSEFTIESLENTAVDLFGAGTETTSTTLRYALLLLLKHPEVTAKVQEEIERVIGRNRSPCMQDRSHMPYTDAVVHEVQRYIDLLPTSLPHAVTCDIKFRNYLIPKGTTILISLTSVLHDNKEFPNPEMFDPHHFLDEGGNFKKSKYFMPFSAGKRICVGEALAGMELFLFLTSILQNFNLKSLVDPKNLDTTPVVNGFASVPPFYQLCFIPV

Compound `COC[C@@H](C)n1c(C2CCOCC2)nc2cnc3cc(-c4c(C)noc4C)c(OC)cc3c21` has a pIC50 [1] of 7.00, a pIC50 [2] of 6.50 and a CLint [3] of less than 0.86 mL/min/g liver. The fraction unbound [4] was 0.16, the fraction unbound [5] was 0.24 and the fraction unbound [6] was 0.17. It also gave a pIC50 (Cytochrome P450 2C19) of less than 4.30, a pIC50 (Cytochrome P450 2D6) of less than 4.30 and a clearance [7] of 20 mL/min/kg. For the same compound, the CLH [8] was 19%, the CLH [9] was 22% and the CLH [10] was 68%. The Vd [11] was 1.9 L/kg, the Vd [12] was 2.2 L/kg and the Vd [13] was 3.1 L/kg. It also gave a half-life [14] of 1.2 h, a half-life [15] of 1.4 h and a half-life [16] of 1.8 h. It also gave a bioavailability [17] of 51%, an AUC(0-t) at 24 h [18] of 467 ng·h/mL and an AUCt [19] of 367 ng·h/mL. The Cmax [20] was 125 ng/mL, the Cmax [21] was 177 ng/mL and the Tmax [22] was 1 h. For the same compound, the Tmax [23] was 0.75 h, the ΔTm [24] was 9.9 °C and the Activity [25] was 1730 nM. For the same compound, the Activity [26] was 47.5 nM, the Papp [27] was 34.6 ×10⁻⁶ cm/s and the pIC50 (Cytochrome P450 2C9) was less than 4.30. For the same compound, the CLint [28] was less than 0.86 mL/min/g liver, the CLint [29] was 2.4 mL/min/g liver and the CLint [30] was less than 0.86 mL/min/g liver. The clearance [31] was 23 mL/min/kg and the bioavailability [32] was 74%.

— ChEMBL document CHEMBL4842350, “Discovery of a Novel Bromodomain and Extra Terminal Domain (BET) Protein Inhibitor, I-BET282E, Suitable for Clinical Progression” (J Med Chem, 2021)
